# Results published in ChEMBL document CHEMBL5154945, “Discovery and Optimization of Pyrrolopyrimidine Derivatives as Selective Disruptors of the Perinucleolar Compartment, a Marker of Tumor Progression toward Metastasis” (J Med Chem, 2022).
# Activity calls are given as the source filed them. The calls are words filed in the database; no cut-off is given here.
# How the values were obtained:
# [1] = system: PC-3M; experiment: Anticancer activity in human PC-3M cells expressing PTB/GFP fusion protein assessed as perinucleolar compartment disassembly and measured after 24 hrs by Hoechst 33342 staining based microscopic method; format: functional, cell-based; conditions: read-out: IC50
# Method in brief: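 Imaged by high-content microscopy. Nuclei with PNC spots ≥3 and >0 scored positive. PNC prevalence % = PNC-positive nuclei/total nuclei ×100, normalized to DMSO (0% activity) and 0% PNC (−100%). IC50 from concentration-response.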
# [2] = Permeability of the compound at pH 7.4 incubated for 30 mins by UV plate reader based PAMPA assay; conditions: pampa, pH 7.4, 0.5 h
# [3] = Microsomal stability in CD1 mouse liver microsomes assessed as half life measured upto 60 mins in presence of NADPH by LC-MS analysis; conditions: mouse, microsomes, 1 h
# [4] = system: PC-3M; experiment: Antiproliferative activity against human PC-3M cells expressing PTB/GFP fusion protein assessed as cell growth inhibition and measured every four hrs for 130 hrs by IncuCyte zoom live cell analysis; format: functional, cell-based
# Method in brief: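 PC3M-PTB1-GFP cells in DMEM/10% FBS, seeded at 1.25×10^4 cells/ml and left overnight at 37 °C, 5% CO2. Compound added to give 11 final concentrations, 10 nM to 20 μM. Brightfield images taken every 4 h for about 130 h; percent confluence measured.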
smiles,measurement,setting,value
N=c1c2c(-c3ccccc3)cn(Cc3ccccc3)c2ncn1C1CCOCC1,IC50,[1],> 20 µM
same,permeability,[2],1729 10^-6 cm/s
same,t1/2,[3],5.2 min
same,Activity,[4],Active
